*1 amine or outer side, *2 acyl side, *3 side chain or, on linkers, in order; H or OH if unused. Where a SMILES comes first, the peptide text is derived from it. [ ]: non-standard residue; d: D form. The star is where a group is joined. Asp(3,3-(CH2)4) = N[C@H](C(=O)O)C1(C(=O)O)CCCC1; Dibenzylacetyl = O=C(C(Cc1ccccc1)Cc1ccccc1)*; Leu(γ-Me)ol = CC(C)(C)C[C@@H](CO)N*; tBuAla = CC(C)(C)C[C@H](N)C(=O)O; Tle = CC(C)(C)[C@H](N)C(=O)O; NMeV = CN[C@H](C(=O)O)C(C)C; X1 = CC[C@@H](N*)C(C)(C)C; NH(3-pentyl) = CCC(CC)N*; Pyrrolidide = C1CCN(*)C1; NHcHex = C1CCC(N*)CC1; CO = O=C([*:1])[*:2]; X2 = CCCC(CCC)N*; NHiPr = CC(C)N*
Legend:
[1] = target: Ribonucleotide reductase large subunit R1 (Herpes simplex virus); test: Inhibitory effect was evaluated on Herpes simplex virus (HSV) ribonucleotide reductase (RR) enzyme.
[2] = tested on: BHK-21; test: Effective concentration was evaluated against HSV-2 by using serum starved baby hamster kidney cells in a colorimetric viral yield assay.; format: functional, cell-based; details: Mesocricetus auratus
How it was run: (§1)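 Viral yield in serum-starved BHK cells, read colorimetrically. EC50 reported as mean of at least three separate determinations with standard deviation. Cytotoxicity measured in parallel by MTT (tetrazolium) metabolic assay to give CC50.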

[3] = tested on: BHK-21; test: Effective concentration was evaluated against HSV-1 by using serum starved baby hamster kidney cells in a colorimetric viral yield assay.; format: functional, cell-based; details: Mesocricetus auratus
How it was run: as §1

IC50 [1] | SMILES | EC50 [2] | EC50 [3]
3 nM | CCC(CC)NC(=O)N[C@H](C(=O)N[C@@H](CC(=O)C(C)(C)C)C(=O)N[C@@H](CC(=O)O)C(=O)N[C@@H](CC(C)C)C(=O)O)C(C)(C)C |  | 
7 nM | CCCC(CCC)NC(=O)N[C@H](C(=O)N[C@@H](CC(=O)N1CCCC1)C(=O)N[C@@H](CC(=O)O)C(=O)N[C@@H](CC(C)C)C(=O)O)C(C)C ({X2-CO}-VD(Pyrrolidide)DL-OH) |  | 
 | C[C@@H]1CCC[C@H](C)[C@@H]1NC(=O)N[C@H](C(=O)C[C@@H](CC(=O)C(C)(C)C)C(=O)N[C@H](C(=O)NCC(C)(C)C)C1(C(=O)O)CCCC1)C(C)(C)C | 26000 nM | 17000 nM
20 nM | CC(C)C[C@H](NC(=O)[C@H](CC(=O)O)NC(=O)[C@H](CC(=O)N1CCCC1)NC(=O)[C@@H](NC(=O)NC1[C@@H](C)CCC[C@@H]1C)C(C)C)C(=O)O.CC(C)C[C@H](NC(=O)[C@H](CC(=O)O)NC(=O)[C@H](CC(=O)N1CCCC1)NC(=O)[C@@H](NC(=O)NC1[C@H](C)CCC[C@H]1C)C(C)C)C(=O)O |  | 
 | CC[C@@H](NC(=O)[C@@H](NC(=O)[C@H](CC(=O)N1CCCC1)NC(=O)[C@@H](NC(=O)N[C@@H]1[C@H](C)CCC[C@@H]1C)C(C)(C)C)C1(C(=O)O)CCCC1)C(C)(C)C | 40000 nM | 28000 nM
55 nM | CC(C)C[C@H](NC(=O)[C@H](CC(=O)O)NC(=O)[C@H](CC(=O)N1CCCC1)NC(=O)[C@@H](NC(=O)NC1[C@H](C)CCC[C@@H]1C)C(C)C)C(=O)O (stereo in doubt; 7) |  | 
 | CC[C@@H](NC(=O)[C@@H](NC(=O)[C@@H](CC(=O)[C@@H](NC(=O)N[C@@H]1[C@H](C)CCC[C@@H]1C)C(C)(C)C)CC(=O)C(C)(C)C)C1(C(=O)O)CCCC1)C(C)(C)C | 7000 nM | 6000 nM
40 nM | CCC(CC)NC(=O)N[C@H](C(=O)N[C@@H](CC(=O)N1CCCC1)C(=O)N[C@@H](CC(=O)O)C(=O)NCC(C)(C)C)C(C)(C)C |  | 
 | CC[C@@H](NC(=O)[C@@H](NC(=O)[C@H](CC(=O)N1CCCC1)NC(=O)[C@@H](NC(=O)[C@H](C(C)C)N(C)C(=O)C(Cc1ccccc1)Cc1ccccc1)C(C)(C)C)C1(C(=O)O)CCCC1)C(C)(C)C (Dibenzylacetyl-[NMeV][Tle]D(Pyrrolidide)[Asp(3,3-(CH2)4)]-X1) | 1800 nM | 800 nM
 | CCCC(CCC)NC(=O)N[C@H](C(=O)C[C@@H](CC(=O)C(C)(C)C)C(=O)N[C@H](C(=O)N[C@H](CC)C(C)(C)C)C1(C(=O)O)CCCC1)C(C)(C)C | 5000 nM | 6000 nM
7 nM | CCC(CC)NC(=O)N[C@H](C(=O)C[C@@H](CC(=O)N1CCCC1)C(=O)N[C@@H](CC(=O)O)C(=O)N[C@@H](CC(C)C)C(=O)O)C(C)(C)C |  | 
5 nM | CCC(CC)NC(=O)N[C@H](C(=O)C[C@@H](CC(=O)C(C)(C)C)C(=O)N[C@@H](CC(=O)O)C(=O)N[C@@H](CC(C)C)C(=O)O)C(C)(C)C |  | 
 | CC[C@@H](NC(=O)[C@@H](NC(=O)[C@@H](CC(=O)[C@@H](NC(=O)[C@H](C(C)C)N(C)C(=O)C(Cc1ccccc1)Cc1ccccc1)C(C)(C)C)CC(=O)C(C)(C)C)C1(C(=O)O)CCCC1)C(C)(C)C | 1600 nM | 1300 nM
2 nM | CC(C)C[C@H](NC(=O)[C@H](CC(=O)O)NC(=O)[C@H](CC(=O)N1CCCC1)NC(=O)[C@@H](NC(=O)NC1[C@H](C)CCC[C@@H]1C)C(C)C)C(=O)O (stereo in doubt; 9) |  | 
100 nM | CCC(CC)NC(=O)N[C@H](C(=O)N[C@@H](CC(=O)N1CCCC1)C(=O)N[C@@H](CC(=O)O)C(=O)NCCC(C)(C)C)C(C)(C)C |  | 
3 nM | CCC(CC)NC(=O)N[C@H](C(=O)N[C@@H](CC(=O)N1CCCC1)C(=O)N[C@@H](CC(=O)O)C(=O)N[C@@H](CC(C)C)C(=O)O)C(C)(C)C ({NH(3-pentyl)-CO}-[Tle]D(Pyrrolidide)DL-OH) |  | 

IC50 [1] | SMILES | EC50 [2] | EC50 [3]
 | CC[C@@H](NC(=O)[C@@H](NC(=O)[C@@H](CC(=O)[C@@H](NC(=O)N[C@@H]1[C@H](C)CCC[C@@H]1C)C(C)(C)C)CC(=O)N1CCCC1)C1(C(=O)O)CCCC1)C(C)(C)C | 80000 nM | 50000 nM
 | CC[C@@H](NC(=O)[C@@H](NC(=O)[C@H](CC(=O)C(C)(C)C)NC(=O)[C@@H](NC(=O)N[C@@H]1[C@H](C)CCC[C@@H]1C)C(C)(C)C)C1(C(=O)O)CCCC1)C(C)(C)C | 13000 nM | 13000 nM
0.6 nM | CCC(CC)NC(=O)N[C@H](C(=O)N[C@@H](CC(=O)N1CCCC1)C(=O)N[C@@H](CC(=O)O)C(=O)N[C@@H](CC(C)(C)C)C(=O)O)C(C)(C)C ({NH(3-pentyl)-CO}-[Tle]D(Pyrrolidide)D[tBuAla]-OH) |  | 
6 nM | CCC(CC)NC(=O)N[C@H](C(=O)N[C@@H](CC(=O)N1CCCC1)C(=O)N[C@@H](CC(=O)O)C(=O)N[C@H](CO)CC(C)(C)C)C(C)(C)C |  | 
2700 nM | CCC(CC)NC(=O)N[C@H](C(=O)N[C@@H](CC(=O)N1CCCC1)C(=O)N[C@@H](CC(=O)O)C(=O)N[C@@H](C)C(C)(C)C)C(C)(C)C |  | 
2000 nM | CCC(CC)NC(=O)N[C@H](C(=O)N[C@@H](CC(=O)N1CCCC1)C(=O)N[C@@H](CC(=O)O)C(=O)N[C@@H](CC)C(C)(C)C)C(C)(C)C |  | 
27 nM | CCC(CC)NC(=O)N[C@H](C(=O)N[C@@H](CC(=O)N1CCCC1)C(=O)N[C@@H](CC(=O)O)C(=O)N[C@H](C)C(C)(C)C)C(C)(C)C |  | 
1900 nM | CCC(CC)NC(=O)N[C@H](C(=O)N[C@@H](CC(=O)N1CCCC1)C(=O)N[C@@H](CC(=O)O)C(=O)NCC(C)C)C(C)(C)C |  | 
 | CC(C)[C@@H](C(=O)N[C@H](C(=O)N[C@@H](CC(=O)N1CCCC1)C(=O)N[C@H](C(=O)N[C@H](CO)CC(C)(C)C)C1(C(=O)O)CCCC1)C(C)(C)C)N(C)C(=O)C(Cc1ccccc1)Cc1ccccc1 (Dibenzylacetyl-[NMeV][Tle]D(Pyrrolidide)[Asp(3,3-(CH2)4)]-{Leu(γ-Me)ol}) | 4200 nM | 3100 nM
440 nM | CC(C)C[C@H](NC(=O)[C@H](CC(=O)O)NC(=O)[C@H](CC(=O)N1CCCC1)NC(=O)[C@@H](NC(=O)NC(C)C)C(C)C)C(=O)O ({NHiPr-CO}-VD(Pyrrolidide)DL-OH) |  | 
18 nM | CCC(CC)NC(=O)N[C@H](C(=O)N[C@@H](CC(=O)N1CCCC1)C(=O)N[C@@H](CC(=O)O)C(=O)N[C@H](CC)C(C)(C)C)C(C)(C)C |  | 
 | C[C@@H]1CCC[C@H](C)[C@@H]1NC(=O)N[C@H](C(=O)C[C@@H](CC(=O)C(C)(C)C)C(=O)N[C@H](C(=O)N[C@H](CO)CC(C)(C)C)C1(C(=O)O)CCCC1)C(C)(C)C | 26000 nM | 26000 nM
 | Nc1nc2c(ncn2COCCO)c(=O)[nH]1 [ACYCLOVIR] | 2000 nM | 2000 nM
350 nM | CCC(CC)NC(=O)N[C@H](C(=O)N[C@@H](CC(=O)N1CCCC1)C(=O)N[C@@H](CC(=O)O)C(=O)NCCC(C)C)C(C)(C)C |  | 
500 nM | CC(C)C[C@H](NC(=O)[C@H](CC(=O)O)NC(=O)[C@H](CC(=O)N1CCCC1)NC(=O)[C@@H](NC(=O)NC1CCCCC1)C(C)C)C(=O)O ({NHcHex-CO}-VD(Pyrrolidide)DL-OH) |  | 
15 nM | CCC(CC)NC(=O)N[C@H](C(=O)N[C@@H](CC(=O)N1CCCC1)C(=O)N[C@@H](CC(=O)O)C(=O)N[C@@H](CC(C)C)C(=O)O)C(C)C ({NH(3-pentyl)-CO}-VD(Pyrrolidide)DL-OH) |  | 

— ChEMBL document CHEMBL1129444, “Peptidomimetic inhibitors of herpes simplex virus ribonucleotide reductase with improved in vivo antiviral activity” (J Med Chem, 1996)
